Columns and labels:
[1] = tested on: Raji; assay: Inhibition of 12-O-tetradecanoylphorbol-13-acetate-induced EBV-early antigen activation in human Raji cells at 10 molar ratio after 48 hrs relative to TPA; type: cell-based; parameters: scale not given: the % may be the effect or the level left; settings: human gammaherpesvirus 4
Summary of the method: (§1)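 Raji indicator cells kept 48 h at 37° in 1 ml medium with n-butyric acid (4 mM, co-inducer), TPA (20 ng/ml, […]) and test compound in DMSO, dosed as mol ratio to TPA. EA-positive cells were found by indirect immunofluorescence on smears with high-titer EBV-positive NPC patient sera. At least 500 cells counted per assay, repeated twice. Induction is expressed relative to the butyric acid+TPA positive control (100%).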

[2] = Cytotoxicity against human Raji cells assessed as cell viability at 10 molar ratio; type: cell-based; settings: read-out: Activity
Summary of the method: (§2)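 Raji cell viability read in the same EBV-EA run: 48 h at 37° with n-butyric acid (4 mM) and TPA ([…]) plus test compound in DMSO, dosed as mol ratio to TPA. Viability is given alongside the relative EA activation values.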

[3] = tested on: Raji; assay: Inhibition of 12-O-tetradecanoylphorbol-13-acetate-induced EBV-early antigen activation in human Raji cells at 1000 molar ratio after 48 hrs relative to TPA; type: cell-based; parameters: scale not given: the % may be the effect or the level left; settings: human gammaherpesvirus 4; summary of the method: as §1
[4] = Cytotoxicity against human Raji cells assessed as cell viability at 1000 molar ratio; type: cell-based; settings: read-out: Activity; summary of the method: as §2
[5] = tested on: Raji; assay: Inhibition of 12-O-tetradecanoylphorbol-13-acetate-induced EBV-early antigen activation in human Raji cells at 500 molar ratio after 48 hrs relative to TPA; type: cell-based; parameters: scale not given: the % may be the effect or the level left; settings: human gammaherpesvirus 4; summary of the method: as §1
[6] = Cytotoxicity against human Raji cells assessed as cell viability at 1 molar ratio; type: cell-based; settings: read-out: Activity; summary of the method: as §2
[7] = Cytotoxicity against human Raji cells assessed as cell viability at 500 molar ratio; type: cell-based; settings: read-out: Activity; summary of the method: as §2
[8] = tested on: Raji; assay: Inhibition of 12-O-tetradecanoylphorbol-13-acetate-induced EBV-early antigen activation in human Raji cells at 1 molar ratio after 48 hrs relative to TPA; type: cell-based; parameters: scale not given: the % may be the effect or the level left; settings: human gammaherpesvirus 4; summary of the method: as §1
[9] = Cytotoxicity against human Raji cells assessed as cell viability at 100 molar ratio; type: cell-based; settings: read-out: Activity; summary of the method: as §2
[10] = tested on: Raji; assay: Inhibition of 12-O-tetradecanoylphorbol-13-acetate-induced EBV-early antigen activation in human Raji cells at 100 molar ratio after 48 hrs relative to TPA; type: cell-based; parameters: scale not given: the % may be the effect or the level left; settings: human gammaherpesvirus 4; summary of the method: as §1
[11] = tested on: Mus musculus; assay: Inhibition of DMBA-induced/TPA-promoted carcinogenesis in ICR mouse assessed as reduction of skin papillomas per mouse at 85 nmol administered twice weekly after 1 week of initiation measured after 20 weeks; type: functional; parameters: scale not given: the % may be the effect or the level left
Summary of the method: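 Female ICR mice, 7 weeks old, 15 per group, had shaved backs. They were initiated with DMBA (100 µg, […]) in Me2CO, then promoted from 1 week later with TPA (1 µg, […]) in Me2CO twice weekly, with test agent given with TPA. Papilloma incidence and average papillomas per mouse were scored against the TPA-alone control.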

Structure (SMILES)	Activity [1]	viability at 10 molar ratio [2]	Activity [3]	viability at 1000 molar ratio [4]	Activity [5]	viability at 1 molar ratio [6]	viability at 500 molar ratio [7]	Activity [8]	viability at 100 molar ratio [9]	Activity [10]	Activity [11]
CC1=CC[C@H](C(C)C)C=C1 [ALPHA-PHELLANDRENE]	100%	> 80%	78.5%	> 80%	93.7%	> 80%	> 80%	100%	> 80%	100%	–
C=C1CCC[C@]2(C)CC[C@@H](C(C)(C)O)C[C@@H]12 [BETA-EUDESMOL]	100%	> 80%	40.1%	> 80%	68.9%	> 80%	> 80%	100%	> 80%	83.8%	–
C=CCc1ccc(O)c(-c2ccc(O)c(CC=C)c2)c1 [HONOKIOL]	90.1%	> 80%	0%	60%	18.5%	> 80%	> 80%	100%	> 80%	69.4%	–
C=CCc1ccc(O)c(-c2cc(CC=C)ccc2O)c1 [MAGNOLOL]	56.9%	> 80%	0%	70%	0%	> 80%	> 80%	94.4%	> 80%	31.2%	40%
C=CCc1ccc(O)c(-c2cc(CC=C)cc(C3C=C(C)CC[C@@H]3C(C)C)c2O)c1 (stereo partly specified) [MONOTERPENYL MAGNOLOL]	100%	> 80%	11.6%	60%	20.9%	> 80%	> 80%	100%	> 80%	82.6%	–

Source: ChEMBL document CHEMBL1158958, “Studies on inhibitors of skin tumor promotion, IX. Neolignans from Magnolia officinalis” (J Nat Prod, 1991)
